Results reported in ChEMBL document CHEMBL1126707, “Tetrapeptide tachykinin antagonists: synthesis and modulation of the physicochemical and pharmacological properties of a new series of partially cyclic analogs” (J Med Chem, 1993).
≈ marks a conversion by molar mass, not a printed value. Peptide text beside a SMILES is read from it.

Tests used:
[1] = Solubility was evaluated; assay type: physicochemical
Substance-K receptor [2] = biological target: T1, Substance-K receptor (Homo sapiens, UniProt P21452); assay: Tested for binding affinity against human NK-2 receptor transfected on CHO cells using [125I]-His] NKA as radioligand; assay type: cell-based
T1 sequence (P21452 whole entry): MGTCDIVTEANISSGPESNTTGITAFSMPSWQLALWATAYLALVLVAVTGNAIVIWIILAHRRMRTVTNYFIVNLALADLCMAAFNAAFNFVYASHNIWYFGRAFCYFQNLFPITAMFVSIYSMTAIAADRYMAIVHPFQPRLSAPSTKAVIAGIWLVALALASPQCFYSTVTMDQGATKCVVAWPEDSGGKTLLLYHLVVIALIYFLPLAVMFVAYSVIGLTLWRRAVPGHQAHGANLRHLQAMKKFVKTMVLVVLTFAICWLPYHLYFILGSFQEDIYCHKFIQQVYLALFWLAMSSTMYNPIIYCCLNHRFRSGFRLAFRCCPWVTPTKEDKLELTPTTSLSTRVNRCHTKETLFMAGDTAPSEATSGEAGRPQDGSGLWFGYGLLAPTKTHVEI

Substance-K receptor [3] = biological target: T2, Substance-K receptor (Oryctolagus cuniculus, UniProt P79218); assay: Tested for antagonist activity against NK-2 receptor in rabbit pulmonary artery by using Neurokinin A as agonist; assay type: functional; details: read-out: pA2 (converted)
T2 sequence (P79218 whole entry): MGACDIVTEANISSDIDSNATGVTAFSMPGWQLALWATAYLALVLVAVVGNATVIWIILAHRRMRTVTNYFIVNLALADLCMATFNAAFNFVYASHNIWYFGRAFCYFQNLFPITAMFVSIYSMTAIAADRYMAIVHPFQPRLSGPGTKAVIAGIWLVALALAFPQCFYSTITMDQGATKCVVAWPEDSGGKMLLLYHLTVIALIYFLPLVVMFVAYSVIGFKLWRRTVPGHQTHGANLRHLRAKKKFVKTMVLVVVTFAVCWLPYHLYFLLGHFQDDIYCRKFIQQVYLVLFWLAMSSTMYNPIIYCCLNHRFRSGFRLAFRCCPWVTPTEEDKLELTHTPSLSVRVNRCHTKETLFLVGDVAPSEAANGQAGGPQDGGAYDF
Outline: (§1)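 Isolated-organ contractile bioassays: SP on rabbit vena cava (NK-1), neurokinin A on rabbit pulmonary artery (NK-2), neurokinin B on rat portal vein (NK-3); antagonist apparent affinity expressed as pA2 by Schild plot.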

Substance-K receptor [4] = biological target: T3, Substance-K receptor (Rattus norvegicus, UniProt P16610); assay: Tested for binding affinity against rat NK-2 receptor transfected on CHO cells using [125I]-His] NKA as radioligand; assay type: cell-based
T3 sequence (P16610 whole entry): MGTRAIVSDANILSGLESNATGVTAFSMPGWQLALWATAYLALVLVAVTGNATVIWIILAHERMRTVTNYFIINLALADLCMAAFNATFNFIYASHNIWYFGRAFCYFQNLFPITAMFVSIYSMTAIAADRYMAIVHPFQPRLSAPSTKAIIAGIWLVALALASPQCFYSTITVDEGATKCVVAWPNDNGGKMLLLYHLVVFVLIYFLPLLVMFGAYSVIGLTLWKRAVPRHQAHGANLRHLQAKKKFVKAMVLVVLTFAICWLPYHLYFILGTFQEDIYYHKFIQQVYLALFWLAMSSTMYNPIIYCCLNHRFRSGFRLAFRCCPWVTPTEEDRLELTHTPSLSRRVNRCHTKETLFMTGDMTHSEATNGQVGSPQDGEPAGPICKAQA

Neuromedin-K receptor = biological target: T4, Neuromedin-K receptor (Rattus norvegicus, UniProt P16177); assay: Tested for antagonist activity against NK-3 receptor in rat portal vein by using Neurokinin B as agonist; assay type: functional; details: read-out: pA2 (converted); outline: as §1
T4 sequence (P16177 whole entry): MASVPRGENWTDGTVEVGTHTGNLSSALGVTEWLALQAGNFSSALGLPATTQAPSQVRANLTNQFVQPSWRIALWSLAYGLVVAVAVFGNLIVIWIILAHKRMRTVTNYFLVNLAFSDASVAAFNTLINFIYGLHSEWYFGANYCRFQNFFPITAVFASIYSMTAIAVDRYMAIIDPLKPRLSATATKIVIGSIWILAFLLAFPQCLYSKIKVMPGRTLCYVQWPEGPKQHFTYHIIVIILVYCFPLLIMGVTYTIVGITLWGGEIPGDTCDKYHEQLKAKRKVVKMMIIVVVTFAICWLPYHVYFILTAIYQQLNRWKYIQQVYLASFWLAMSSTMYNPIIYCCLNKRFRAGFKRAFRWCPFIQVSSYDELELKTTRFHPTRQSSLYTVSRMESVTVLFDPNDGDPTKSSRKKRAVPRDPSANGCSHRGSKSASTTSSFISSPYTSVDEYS

Mus musculus [5] = assay: Tested for antinociceptive activity against mouse hotplate test for 60 min after oral administration of 40 mg/kg; assay type: functional
Outline: (§2)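 Male CD1 mice (25-30 g) on a 55 ± 0.2 °C plate; forepaw-licking latency measured 60 min after oral 40 mg/kg given in water (soluble) or 0.2% hydroxypropylcellulose (insoluble); % increase of reaction time versus vehicle controls; groups of 12 animals; Dunnett t-test.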

Mus musculus [6] = assay: Tested for antinociceptive activity against mouse hotplate test for 10 min after intravenous injection at 0.5 mg/kg
[7] = biological target: Substance-P receptor (Oryctolagus cuniculus); assay: Tested for antagonist activity against NK1 receptor in rabbit vena cava by using substance P (SP) as agonist; details: read-out: pA2 (converted)
Rattus norvegicus [8] = organism: Rattus norvegicus; assay: Binding affinity by displacement of tritiated substance P from its binding sites on membrane preparations from rat brain
Mus musculus [9] = organism: Mus musculus; assay: Binding affinity by displacement of tritiated substance P from its binding sites on membrane preparations from mouse brain
Substance-K receptor [10] = biological target: T1, Substance-K receptor; assay: Tested for binding affinity against human NK-2 receptor
Substance-K receptor [11] = biological target: T3, Substance-K receptor; assay: Tested for binding affinity against rat NK-2 receptor
Mus musculus [12] = assay: Tested for antinociceptive activity against mouse hotplate test for 10 min after intravenous injection at 0.5 […] (P*<0.05); assay type: functional
Mus musculus [13] = assay: Tested for antinociceptive activity against mouse hotplate test for 60 min after oral administration of 40 mg/kg (P*<0.05); assay type: functional; outline: as §2
Substance-P receptor [14] = biological target: Substance-P receptor (Homo sapiens, UniProt P25103); assay: Tested for binding affinity against human NK-1 receptor
Substance-P receptor (Homo sapiens, UniProt P25103), sequence (P25103 whole entry): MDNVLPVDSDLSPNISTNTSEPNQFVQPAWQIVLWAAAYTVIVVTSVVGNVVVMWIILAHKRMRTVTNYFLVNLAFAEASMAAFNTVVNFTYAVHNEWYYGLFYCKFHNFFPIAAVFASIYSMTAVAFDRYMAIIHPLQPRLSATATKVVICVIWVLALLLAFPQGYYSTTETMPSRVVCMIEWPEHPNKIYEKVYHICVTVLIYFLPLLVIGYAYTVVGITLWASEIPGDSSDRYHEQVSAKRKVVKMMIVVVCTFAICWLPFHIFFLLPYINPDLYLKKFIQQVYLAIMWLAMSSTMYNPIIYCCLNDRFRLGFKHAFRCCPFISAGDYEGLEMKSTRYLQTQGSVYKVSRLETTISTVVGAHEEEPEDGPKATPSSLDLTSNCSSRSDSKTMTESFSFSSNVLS

Substance-P receptor [15] = biological target: Substance-P receptor (Rattus norvegicus, UniProt P14600); assay: Tested for binding affinity against rat NK-1 receptor
Substance-P receptor (Rattus norvegicus, UniProt P14600), sequence (P14600 whole entry): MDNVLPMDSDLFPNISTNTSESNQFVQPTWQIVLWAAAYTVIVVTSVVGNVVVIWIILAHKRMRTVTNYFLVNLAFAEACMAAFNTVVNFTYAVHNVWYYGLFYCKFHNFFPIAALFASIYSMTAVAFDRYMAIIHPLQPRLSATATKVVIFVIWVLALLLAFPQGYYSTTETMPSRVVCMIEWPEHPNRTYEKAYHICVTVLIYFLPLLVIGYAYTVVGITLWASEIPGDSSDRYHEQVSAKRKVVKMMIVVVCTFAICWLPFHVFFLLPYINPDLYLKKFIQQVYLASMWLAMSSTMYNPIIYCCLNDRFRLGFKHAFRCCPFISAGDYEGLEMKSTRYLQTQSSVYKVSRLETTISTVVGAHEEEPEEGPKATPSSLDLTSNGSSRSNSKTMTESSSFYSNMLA

Rattus norvegicus [16] = organism: Rattus norvegicus; assay: Tested for its ability to promote degranulation of rat peritoneal mast cells; assay type: functional, cell-based
Outline: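 Peritoneal mast cells lavaged from male Sprague-Dawley rats (350-400 g), buffer pH 6.8, 2 × 10^4 cells/mL, preincubated 10 min at 37 °C, then exposed to compound (10^-7 to 10^-4 M, in water or DMSO) 10 min at 37 °C; iced, centrifuged; histamine in supernatant and pellet measured fluorimetrically with o-phthalaldehyde, as % of total.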

Row | SMILES | solubility [1] | Kb (Substance-K receptor [3]) | Kb (Neuromedin-K receptor) | Kb [7] | other results
1 | CCCCCCCC(=O)n1cc(C[C@@H](NC(=O)C[C@@H]2NC(=O)[C@@H]3C4CCC(CC4)N3C2=O)C(=O)N[C@@H](Cc2ccccc2)C(=O)N(C)Cc2ccccc2)c2ccccc21 | < 0.01 mg/mL | 15800 nM | 12600 nM | 12600 nM | 
2 | CC(C)C[C@H](NC(=O)[C@H](CC(C)C)NC(=O)[C@@H](Cc1c[nH]c2ccccc12)NC(=O)[C@H](Cc1ccccc1)NC(=O)[C@@H](Cc1c[nH]c2ccccc12)NC(=O)[C@H](CCC(N)=O)NC(=O)[C@H](CCC(N)=O)NC(=O)[C@@H]1CCCN1C(=O)[C@H](CCCCN)NC(=O)[C@@H]1CCCN1C(=O)[C@H](N)CCCN=C(N)N)C(N)=O (HELM PEPTIDE1{[dR].P.K.P.Q.Q.[dW].F.[dW].L.L.[am]}$$$$V2.0) |  |  | 631 nM |  | Ki (Rattus norvegicus [8]): 2600 nM; Ki (Mus musculus [9]): 2600 nM
3 | CN(Cc1ccccc1)C(=O)[C@H](Cc1ccccc1)NC(=O)[C@@H](Cc1cn(C(=O)CCCCCCN)c2ccccc12)NC(=O)C[C@@H]1NC(=O)[C@@H]2C3CCC(CC3)N2C1=O | 43 mg/mL (≈ 52.7 mM) | 20000 nM | 2000 nM |  | IC50 (Substance-K receptor [10]): 45 nM; IC50 (Substance-K receptor [11]): 188 nM; Increase (Mus musculus [12]): 54%; Increase (Mus musculus [13]): 62%; IC50 (Rattus norvegicus [16]): 13000 nM

More lines, main results first:

Row | solubility [1] | Kb (Substance-K receptor [3]) | Kb (Neuromedin-K receptor) | Kb [7] | SMILES | other results
4 | < 0.01 mg/mL | 10000 nM | 7940 nM |  | CN(Cc1ccccc1)C(=O)[C@H](Cc1ccccc1)NC(=O)[C@@H](Cc1cn(C)c2ccccc12)NC(=O)C[C@@H]1NC(=O)[C@@H]2C3CCC(CC3)N2C1=O | IC50 (Substance-K receptor [2]): 79 nM; IC50 (Substance-K receptor [4]): 489 nM; Increase (Mus musculus [5]): 10%; Increase (Mus musculus [6]): 17%
5 | < 0.01 mg/mL | 1260 nM | 1580 nM | 158 nM | CN(Cc1ccccc1)C(=O)[C@H](Cc1ccccc1)NC(=O)[C@@H](Cc1cn(C(=O)OCc2ccccc2)c2ccccc12)NC(=O)C[C@@H]1NC(=O)[C@@H]2C3CCC(CC3)N2C1=O | 
6 | 40 mg/mL (≈ 48.1 mM) | 10000 nM | 10000 nM | 39.8 nM | CN(Cc1ccccc1)C(=O)[C@H](Cc1ccccc1)NC(=O)[C@@H](Cc1cn(C(=O)OCCCCCCN)c2ccccc12)NC(=O)C[C@@H]1NC(=O)[C@@H]2C3CCC(CC3)N2C1=O | IC50 (Substance-K receptor [10]): 46 nM; IC50 (Substance-K receptor [11]): 244 nM; Increase (Mus musculus [12]): 40%; Increase (Mus musculus [13]): 62%; IC50 (Substance-P receptor [14]): 34 nM; IC50 (Substance-P receptor [15]): 3140 nM; IC50 (Rattus norvegicus [16]): 13000 nM
7 | < 0.01 mg/mL | 15800 nM | 158 nM | 100 nM | COC(=O)n1cc(C[C@@H](NC(=O)C[C@@H]2NC(=O)[C@@H]3C4CCC(CC4)N3C2=O)C(=O)N[C@@H](Cc2ccccc2)C(=O)N(C)Cc2ccccc2)c2ccccc21 | 
